Rows were chosen to be rich in hits. Some 1.6% of all compounds tested hit in one or more screens of this group.
H9c2 protect: protects H9c2 cardiomyocytes from peroxide injury. H2O2 injury protection, ATPLite, 2 h. protection from H2O2 cell death, % at 20 µM. actives 0.63% (n = 360,000);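 active means compounds giving at least 50% protection of heart cells from peroxide-induced death in the single-dose screen, raw or plate-pattern-corrected value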;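 further: 0% = DMSO wells with peroxide and 100% = DMSO wells without peroxide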
ASAP1 inh: inhibitors of human ASAP1 ArfGAP activity | ASAP1-stimulated ARF1 GTP hydrolysis, GDP FP detection | inhibition, % at 16.5 µM | actives 0.19% (n = 360,000); in the data active means inhibition above about 25%;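 further: 0% = vehicle with enzyme and substrate and 100% = no enzyme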
Target sequence (Q9ULH1 325-724 limits assumed): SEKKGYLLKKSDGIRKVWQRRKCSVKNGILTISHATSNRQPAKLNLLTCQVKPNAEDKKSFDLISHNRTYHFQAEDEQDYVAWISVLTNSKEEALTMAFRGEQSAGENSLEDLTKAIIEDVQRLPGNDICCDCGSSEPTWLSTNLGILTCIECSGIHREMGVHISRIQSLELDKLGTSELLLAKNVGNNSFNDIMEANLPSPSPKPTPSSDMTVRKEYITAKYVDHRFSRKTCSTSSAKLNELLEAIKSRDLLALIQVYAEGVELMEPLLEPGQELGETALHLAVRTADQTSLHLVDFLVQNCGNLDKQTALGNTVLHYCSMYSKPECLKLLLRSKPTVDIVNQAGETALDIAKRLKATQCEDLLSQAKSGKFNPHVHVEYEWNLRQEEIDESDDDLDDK
Neddyl block: inhibitors of human cullin neddylation. P61081+Q13564. TR-FRET cullin neddylation, biochemical. inhibition, % at 25 µM. actives 0.58% (n = 360,000); in the data active means inhibition above about 36%
ARFGAP1 inh: inhibitors of rat ARFGAP1 | Q62848 | Arfgap1-stimulated ARF1 GTP hydrolysis, GDP FP detection | inhibition, % at 16.5 µM | actives 0.26% (n = 360,000) | AID 651572;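 active means inhibition above a per-plate limit, mean inhibition of low control wells plus 3 SD, cut at about 25% in these data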;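 further: 0% = DMSO wells with enzyme and 100% = wells lacking Arfgap1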
Target sequence (Q62848 1-136 limits assumed): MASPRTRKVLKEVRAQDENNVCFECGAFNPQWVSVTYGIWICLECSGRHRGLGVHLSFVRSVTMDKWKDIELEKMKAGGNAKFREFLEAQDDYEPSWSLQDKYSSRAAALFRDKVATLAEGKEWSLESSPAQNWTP
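Repeats: one replicate per compound; assay system: rat Arfgap1 catalytic domain, aa 1-136; times: enzyme reaction 120 min at 25 °C after 20 min preincubation; detection: FP of antibody-bound GDP Alexa 633 tracer, ex 620/em 688 nm; benchmarks: high control wells lacking Arfgap1, low control full reaction with DMSO; reagent: human ARF1(Δ1-17)-GTP substrate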
* marks the source's active call; other numbers are inactive results; x = no result shown.

SMILES	H9c2 protect	ASAP1 inh	Neddyl block	ARFGAP1 inh
O=C(COC(=O)c1ccccc1C(=O)OCC(=O)NCCc1c[nH]c2ccccc12)NCCc1c[nH]c2ccccc12	62*	4	-39	7
Nc1[nH]c(C(=O)c2ccc(Cl)cc2)c(-c2ccc(Br)cc2)c1C(=O)NCCc1c[nH]c2ccccc12	x	2	x	5
O=C(/C=C/c1cccnc1)c1ccc(NC(=O)c2cccc(Br)c2)cc1	-4	26*	-31	8
Cc1c(C(=O)Nc2ccc(-c3nnc4n3CCCCC4)cc2)oc2c1ccc1ccccc12	52*	5	x	2
O=C(CSc1nc2[nH]ncc2c(=O)n1-c1ccccc1)c1ccc2c(c1)OCCO2	46*	1	-8	3
Nc1c2c(nc3ccn(Cc4ccccc4)c(=O)c13)CCC2	-8	2	39*	-8
COc1ccc(-c2cc(C(F)(F)F)n3nc(C(=O)N4CCN(C(=O)c5ccco5)CC4)cc3n2)cc1	55*	-4	x	-5
CN1NC(=O)c2ccccc2NC1=S	x	1	x	7
Nc1c(N2CCCC2)cc(Cl)c2nonc12	-12	x	-13	x
CCc1nn(CC(=O)NCCN2CCN(C)CC2)c(=O)c2cc3c(OC)cccc3n12	0	5	x	-2
CCN(CC(=O)NCc1cccs1)C(=O)/C=C/c1ccc(F)cc1	2	12	-14	9
CCCCNC(=O)C[C@H]1C[C@@]2(C(=O)OC)C(=C[C@H](C(C)(C)C)O[C@@H]2C)N(CCC2=CCCCC2)C1=O	x	-3	x	1
Cc1cc(NC(=O)NC(=O)c2ccccc2NC(=O)CN)ccc1Oc1ncc(Br)cn1	-1	-1	4	6
O=C(CCCCn1ccc(=O)[nH]c1=O)Nc1ccc(O)c(C(=O)O)c1	7	-6	39*	-1
CCOC(=O)C1=C(C(=O)OCC)C2N(Cc3ccc(Br)cc3)c3ccccc3[C@@]23C[C@@H](C(=O)OC)N(S(=O)(=O)c2ccc(OC)cc2)C3=N1 (stereo partly drawn)	x	21	x	2
COc1cc(/C=C(\C#N)C(=O)Nc2ccccc2)ccc1OCCN1CCOCC1	54*	8	-20	16
Cc1ccc(-c2csc3nc[nH]c(=S)c23)cc1C	80*	-7	-14	6
O=C(Nc1nnc(-c2ccc3c(c2)CCCC3)o1)c1ccccc1Cl	47	-14	8	-17
CC1OC(COCc2ccccc2)Cc2[nH][nH]c(=O)c21 (stereo not drawn)	x	2	-2	4
CN1CCN(c2ccccc2NC(=O)c2ccc(-c3ccc(Br)cc3)o2)CC1	24	x	-57	x
COc1ccc(C2CC(c3cccs3)=NN2C(=O)c2ccco2)cc1OC (stereo not drawn)	-1	1	22	3
CC(OC(=O)Cc1n[nH]c(=O)c2ccccc12)C(=O)Nc1ccc(F)cc1 (stereo not drawn)	59*	3	5	10
O=c1[nH]cnc2nc(-c3ccccc3)c(-c3ccccc3)nc12	9	7	63*	4
Cc1cccn2c(=O)nc(SCC(=O)N3CCCCC3)nc12	4	-5	5	-1
Cc1cc(NC(=O)Cc2c(C)[nH]c3ccccc23)ccc1Oc1cccnc1	x	-13	x	-13
SMILES	H9c2 protect	ASAP1 inh	Neddyl block	ARFGAP1 inh
O=[N+]([O-])c1cc2c(cc1/C=N/n1cnnc1)OCO2	8	5	-20	-7
COc1nc(N/N=C/c2cc3c(cc2Br)OCO3)nc(N2CCOCC2)n1	54*	-10	-13	-2
S=c1[nH]nc(-c2cc(-c3ccccc3)n[nH]2)n1/N=C/c1ccc(Br)s1	-9	3	63*	5
CCCCCCCCN1C(=O)[C@H](CC(=O)NCc2cccs2)C[C@@]2(C(=O)OC)CCCCC=C12	x	15	7	-3
COc1ccc(C2CC(=O)C(c3cccc(F)c3)=CN2Cc2ccccc2)cc1 (stereo not drawn)	x	0	x	11
C/C(=N\OCC(=O)N/N=C/c1ccc(C)cc1O)c1cccs1	64*	6	40*	4
O=C(c1ccc(Cl)cc1Cl)N1CCN(c2ccc(N3CCOCC3)nn2)CC1	2	-10	52*	-7
C[C@H]1CN([C@@H](C)CO)C(=O)CCCn2nncc2CO[C@@H]1CN(C)Cc1ccc2cccnc2c1	x	2	x	-3
COc1ccc2c(c1)c(=O)oc1cc(OCC(=O)N3CCCC(C)C3)ccc12 (stereo not drawn)	0	41*	x	43*
COc1ccc2cc(C(=O)Nc3ccccc3)sc(=O)c2c1OC	8	-9	14	9
COc1ccc2[nH]c3c(c2c1)CCNC3c1ccc([N+](=O)[O-])o1 (stereo not drawn)	60*	11	7	2
CCOC(=O)[C@]12CCC=C1N(Cc1ccc(Cl)cc1Cl)C(=O)[C@H](CC(=O)NCCc1ccccc1OC)C2	x	9	-4	13
Cc1ccc2[nH]c(=O)c(CN(Cc3ccco3)S(=O)(=O)c3c(C)ccc4nsnc34)cc2c1	50*	-2	-4	4
CCOC(=O)N1CCC(N2Cc3cccc(C(=O)Nc4ccc(OC)c(OC)c4)c3C2=O)CC1	50*	11	1	-1
COc1cc2c(C#N)c(N3CCCCC3)nc(N)c2c(N)n1	-3	10	-41	8
COc1cc(-c2cnc3c(NC(C)=O)cc(-c4cccc(C(=O)NCCO)c4)cn23)cc(OC)c1OC	30	-3	14	17
NC(COCc1ccccc1)c1csc(NC(=O)Nc2cccc(C(F)(F)F)c2)n1 (stereo not drawn)	-34	3	1	7
O=C(CN1CCC(n2nnc3cc(F)ccc32)CC1)NC1CC1	-4	5	6	-12
COc1ccc(CNC(=O)c2ccc(Cn3nc(C)c([N+](=O)[O-])c3C)o2)cc1	87*	2	10	-4
Cn1cnc(S(=O)(=O)N2CCCCC2c2cc(C(=O)NCc3ccc(Cl)c(Cl)c3)no2)c1 (stereo not drawn)	-2	7	-9	-7
O=C(COc1ccccc1C(=O)N/N=C\c1ccc(O)c(O)c1)N/N=C/c1ccc(O)c(O)c1	54*	x	7	x
COc1cccc(C(C(=O)NCc2ccccc2)N2CCN(C(=O)C3CCCO3)CC2)c1OC (stereo not drawn)	x	1	-12	13
COc1ccnc(Oc2ccc(F)cc2)c1C(=O)N/C=N/OCc1ccc(Cl)cc1Cl	51*	3	-2	14
Cc1ccc(-c2c(C#N)c(N)nc3c2CCCCC3)o1	-2	-10	41*	-4
N=c1c(C(=O)NCCN2CCOCC2)cc2c(=O)n3ccccc3nc2n1CCc1ccccc1	29	-7	x	-2
CC(C)CNC(=O)C1(C)CCCN1C(=O)C(C)(C)Oc1ccc(Cl)cc1 (stereo not drawn)	15	-10	2	5
O=C(Nc1ccc(C(F)(F)F)cc1)c1cc(-c2cccnc2)nc2ccc(Br)cc12	-1	6	-60	3
COc1ccc(CCNC(=O)c2cc3c(C)nccc3[nH]c2=O)cc1OC	76*	0	-16	-1
CN(C)CCCNc1ccc(-c2nn(C)c(=O)c3ccccc23)cc1[N+](=O)[O-]	18	0	-53	7
Cc1ccc(-c2nnc(NCc3nc4ccccc4[nH]3)c3ccccc23)cc1S(=O)(=O)N1CCOCC1	86*	x	-253	x

Source: PubChem (several laboratories)
